Here are results for one compound from ChEMBL document CHEMBL1157367, “Systematic comparison of the population pharmacokinetics and pharmacodynamics of piperacillin in cystic fibrosis patients and healthy volunteers” (Antimicrob Agents Chemother, 2007).

The structures appear in SMILES notation.

What all share (type): ADME, organism-based
A short description of data set [1]: Total clearance in cystic fibrosis patient at 4 g, iv. To be noted: human, in vivo. In outline:
(§1)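 Single 5-min IV infusion of 4 g piperacillin. Forearm-vein blood drawn from the arm opposite the infusion line pre-dose, at end of infusion, and 5 min to 24 h afterwards. Plasma iced, frozen at –70°C, acetonitrile-deproteinized with mezlocillin internal standard. Reversed-phase HPLC, UV 220 nm, linear 0.200–150 mg/liter. Unscaled parameters by noncompartmental analysis.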

A short description of data set [2]: Volume of distribution at steady state in cystic fibrosis patient at 4 g, iv. Particulars: human, in vivo, read-out: Vdss. In outline: as §1
Data set [3] is described as follows: Peak drug level in cystic fibrosis patient at 4 g, iv. To be noted: human, in vivo, read-out: Drug uptake. The essentials: as §1
Data set [4] can be described thus: Terminal half life in cystic fibrosis patient at 4 g, iv. To be noted: human, in vivo. The essentials: as §1
A short description of data set [5]: Mean residence time in cystic fibrosis patient at 4 g, iv. Particulars: human, in vivo. In outline: as §1
Data set [6] in a line: Total clearance in healthy human at 4 g, iv. To be noted: in vivo. The essentials: as §1
Data set [7] in a line: Volume of distribution at steady state in healthy human at 4 g, iv. To be noted: in vivo, read-out: Vdss. In outline:
as §1

The nature of data set [8]: Peak drug level in healthy human at 4 g, iv. Particulars: in vivo, read-out: Drug uptake. The essentials:
as §1

Data set [9] in a line: Terminal half life in healthy human at 4 g, iv. Particulars: in vivo. The essentials:
as §1

Data set [10] can be described thus: Mean residence time in healthy human at 4 g, iv. To be noted: in vivo. The essentials: as §1
Data set [11] is described as follows: Clearance in cystic fibrosis patient with lean body mass of 53 kg at 4 g, iv. Particulars: human, in vivo. The essentials: (§2)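 4 g piperacillin as a single 5-min IV infusion. Serial plasma sampled to 24 h and assayed by reversed-phase HPLC-UV (220 nm, mezlocillin internal standard, LOQ 0.200 mg/liter). Population PK model fitted in NONMEM with body size described by lean body mass and a CF-specific scale factor. Combined additive plus proportional residual error.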

The nature of data set [12]: Volume of distribution at steady state in cystic fibrosis patient with lean body mass of 53 kg at 4 g, iv. To be noted: human, in vivo, read-out: Vdss. The essentials:
as §2

A short description of data set [13]: Clearance in healthy human with lean body mass of 53 kg at 4 g, iv. Particulars: in vivo. In outline: as §2
Another data set deals with Homo sapiens. Nature of the data set: Peripheral volume of distribution in cystic fibrosis patient with lean body mass of 53 kg at 4 g, iv. Particulars: in vivo. The essentials:
as §2

Data set [14] can be described thus: Volume of distribution at steady state in healthy human with lean body mass of 53 kg at 4 g, iv. To be noted: in vivo, read-out: Vdss. In outline: as §2

`CCN1CCN(C(=O)N[C@@H](C(=O)N[C@@H]2C(=O)N3[C@@H]2SC(C)(C)[C@@H]3C(=O)O)c2ccccc2)C(=O)C1=O` [PIPERACILLIN]: the clearance (as a rule, the rate of elimination divided by the concentration) in [1] is 146 mL/min; in [6], 195 mL/min; in data set [11] it was 188 mL/min; in data set [13] it was 188 mL/min. The Vd in data set [2] is 8.13 L; in [7] it was 11.8 L; in [12], 9.61 L; in [14] it was 10.4 L. The Cmax in [3] worked out at 767 µg/mL; in data set [8] it was 446 µg/mL. Also, the half-life (commonly how long it takes for the measured level to halve) is 41.4 min in [4] and 63 min in data set [9]. Also, the figures for the MRT in data set [5] and in data set [10] were 51 min and 1.02 h, respectively. Also, the Vp/F in the data set with Homo sapiens amounted to 3.12 L.
